Laboratory results taken from ChEMBL document CHEMBL1124636, “3,4-Dihydro-2H-1-benzopyran-2-carboxylic acids and related compounds as leukotriene antagonists” (J Med Chem, 1989).
One block for each compound: values may come before it.

Columns and labels:
[1] = target: T1, Cysteinyl leukotriene receptor 1 (Cavia porcellus) (UniProt Q2NNR5); assay: (§1) Inhibition of leukotriene D4 induced bronchoconstriction in anesthetized guinea pigs after intravenous administration at a dose of 10 mg/kg; type: functional, organism-based; set-up: dose 10 mg/kg
T1 sequence (whole entry): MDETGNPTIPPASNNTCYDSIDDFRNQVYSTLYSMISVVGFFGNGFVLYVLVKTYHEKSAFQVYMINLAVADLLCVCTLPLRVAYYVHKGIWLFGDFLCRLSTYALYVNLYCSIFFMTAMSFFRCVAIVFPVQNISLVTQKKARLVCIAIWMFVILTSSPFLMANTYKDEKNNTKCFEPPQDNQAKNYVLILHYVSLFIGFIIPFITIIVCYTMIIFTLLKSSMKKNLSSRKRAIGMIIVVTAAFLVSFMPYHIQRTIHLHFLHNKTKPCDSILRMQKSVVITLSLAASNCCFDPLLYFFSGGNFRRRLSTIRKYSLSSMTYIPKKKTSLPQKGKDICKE
Procedure, shortened: (§2)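 Male Hartley guinea pigs, 400–600 g, urethane 2 g/kg ip, jugular cannula, propranolol 0.1 mg/kg iv 5 min before challenge, succinylcholine 1.2 mg/kg iv, ventilated. Vehicle or drug iv 30 s before LTD4 25 µg/kg iv; tracheal pressure change.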

[2] = tested on: Cysteinyl leukotriene receptor (Cavia porcellus); assay: Inhibitory activity of compound to block binding of radiolabeled leukotriene D4 to receptor sites in homogenized guinea pig lung at 10 uM
[3] = target: T1, Cysteinyl leukotriene receptor 1 (Cavia porcellus); assay: Inhibition of leukotriene D4 induced bronchoconstriction in anesthetized guinea pigs after aerosol administration as 1% solution; details: concentration not given here
Procedure, shortened: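 Guinea pigs given propranolol 0.1 mg/kg iv 5 min before 5-min ultrasonic nebulizer exposure to aqueous, NaOH-neutralized drug (% w/v) or distilled water, breathing spontaneously. LTD4 50 µg/kg iv 30 s after exposure; tracheal pressure change.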

[4] = target: T1, Cysteinyl leukotriene receptor 1 (Cavia porcellus); assay: as §1; type: organism-based; set-up: dose 10 mg/kg; procedure, shortened: as §2
[5] = target: T1, Cysteinyl leukotriene receptor 1 (Cavia porcellus); assay: Inhibitory activity of compound to block binding of radiolabeled Cysteinyl leukotriene D4 receptor sites in homogenized guinea pig lung at 10 uM
Procedure, shortened: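 Lung from male Hartley guinea pigs (400–500 g), homogenized in sucrose/Tris pH 7.5 with protease inhibitors; 30000g membrane pellet in 10 mM PIPES pH 7.5, 50 mM NaCl. Binding: Tyrode, 0.1% BSA, 1 mM glycine, 1 mM cysteine, 3.5 nM [3H]LTD4, 100–200 µg protein, 20 °C, 30 min; glass-fiber filtration. Nonspecific with 10^-6 M LTD4. Triplicate screen at 10 µM; IC50 by linear regression.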

Cavia porcellus [6] = assay: Inhibition of leukotriene E4 induced bronchoconstriction in anesthetized guinea pigs after aerosol administration as 1% solution; type: functional
[7] = tested on: Cysteinyl leukotriene receptor (Cavia porcellus); assay: Inhibitory activity to block binding of [3H]leukotriene D4 to LTD4 receptor sites in homogenized guinea pig lung at 10 uM
Cavia porcellus [8] = assay: Inhibition of leukotriene E4 induced bronchoconstriction in anesthetized guinea pigs after intravenous administration at a dose of 10 mg/kg; type: functional
Cavia porcellus [9] = assay: Inhibition of leukotriene D4 induced bronchoconstriction in anesthetized guinea pigs after intravenous administration at a dose of 1 mg/kg; type: functional
[10] = Inhibitory activity to inhibit Inophore-induced arachidonic acid metabolism (inhibition of PGE-2 formation) in rat; type: functional
Procedure, shortened: (§3)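 Rat peritoneal macrophages adhered 90 min at 37 °C, labeled with [14C]arachidonic acid 90 min, washed. Compound 30 min at 37 °C, then A23187 0.5 µM for 20 min. LTB4 and PGE2 in medium by radioimmunoassay.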

Rattus norvegicus = organism: Rattus norvegicus; assay: Inhibitory activity to inhibit Inophore-induced arachidonic acid metabolism (inhibition of LTB4 formation) in rat; Inactive = no significant inhibition at a concentration of 100 uM; type: functional, organism-based; procedure, shortened: as §3

Structure (SMILES): CCCc1c(O)c(C(C)=O)cc(O)c1OCCCCCOc1cc2c(cc1C(C)=O)CCC(C(=O)O)O2 (configuration not stated)
- inhibition [1]: 0%
- Inhibition [2]: 0%

Structure (SMILES): CCCCCCCCCCCCc1ccccc1C(SCCC(=O)O)SCCC(=O)O
- inhibition [3]: 39%
- inhibition [4]: 29%
- inhibition [5]: 24%

Structure (SMILES): CCCc1c(OCCCOc2c(C)c(C)c3c(c2C)CCC(C)(C(=O)O)O3)ccc(C(C)=O)c1O (configuration not stated)
- Inhibition (Cavia porcellus [6]): 53%
- inhibition [7]: 88%
- inhibition in vivo at 10 mg/kg (Cavia porcellus [8]): 99%

Continued, in another order:

- inhibition [7]: 60%
Structure (SMILES): CCCc1c(OCCCCCOc2cc3c(cc2C(C)=O)CCC(c2nnn[nH]2)O3)ccc(C(C)=O)c1O (configuration not stated)
- inhibition in vivo at 1 mg/kg (Cavia porcellus [9]): 0%

- IC50 [10]: 10 µM
- IC50 (Rattus norvegicus): Not Active
Structure (SMILES): O=C(O)c1ccc(OCCn2ccnc2)cc1 [DAZOXIBEN]
